Test system: MS2 coat protein
Assay: apparent Kd, MS2 coat protein; higher = weaker binding; RNA-MaP array; FMN 200 µM where present
Summary of the method: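 SNAP-549-labelled MS2 coat protein, doubled from 0.7 or 1.5 nM to 3 µM, was titrated over designs transcribed by stalled E. coli RNA polymerase on Illumina sequencing-chip clusters. Titrations were run without and then with constant ligand in 100 mM Tris-HCl pH 7.5, 80 mM KCl, 4 mM MgCl2, BSA, DTT, yeast tRNA and Tween-20. The apparent Kd is the median of filtered per-cluster fits to green signal normalised to red-channel RNA signal and control-cluster median Fmax.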

[1] = designed as: OFF switch for flavin mononucleotide, no ligand
[2] = ligand present: flavin mononucleotide, designed as: OFF switch for flavin mononucleotide
[3] = designed as: ON switch for flavin mononucleotide, no ligand
[4] = ligand present: flavin mononucleotide, designed as: ON switch for flavin mononucleotide

Sequence | apparent Kd [1] [µM] | apparent Kd [2] [µM] | apparent Kd [3] [µM] | apparent Kd [4] [µM]
UUAUUAUAUGUAGGAUAUGCGUAUUAUUGUUAUGCAGAAGGACAUGAGGAUCACCCAUGUAUAUUAUUGUUAUGUAUUAUAUAU | 0.0305 | 0.0693 | – | –
CGAUAAUAUAGUUAUCCGUAACGGACAUGAGGAUCACCCAUGUAGGAUAUGUUACUCAACGAGUAACAGAAGGACAUGAGUCUU | 0.0148 | 0.109 | – | –
GAAGUUAGAGGAUAUACAUGAGGAUCACCCAUGUGUGUUGUGAACAAUGUAUGUUUAUGUAGAAGGCUAACUUC | 0.0794 | 0.241 | – | –
UAAUGACAUGUAGGAUAUCGAGGCCUAUGGCCUCGAGAAGGACAUGAGGAUCACCCAUGUAUUCCGAAUGAAUCAAAUAAUAAA | 0.0156 | 0.0308 | – | –
GGAGCACACAUUAACAUGAGGAUCACCCAUGUCAAAAGACAUGAGGAUAUGGAUCCGAAAAGGAUCCAGAAGGCAUGGCGCUCC | – | – | 0.103 | 0.0099
UGGUACUAGGGAGGAUAUGGGAAGGUACAUGAGGAUCACCCAUGUUUAAGAAUGCCGAGAGGCAACUAGAAGGCCCUAGUACCU | – | – | 0.204 | 0.0136
UUUGACAGCUAGAGUUGUUAAGUACAUGAGGAUCACCCAUGUCAGGAUAUCCUUCCGCAAUGCGAGGAGAAGGGACAGGGUCCC | 0.104 | 0.232 | – | –
UAUAUAUAGUAAGGAUAUGUAUUAAUUUGAUAAACAGAAGGUACUGACAUGAGGAUCACCCAUGUUUUAGUGUGGGCAUGUAGA | 0.0989 | 0.164 | – | –
GUCAGCUCGUGAGGAUAUACAACACUGCUUCGGCAGUGUAUGAAGAUCACAUGAGGAUCACCCAUGUAGAAGGCACGAGCUGAU | 0.00993 | 0.176 | – | –
ACUACGAUAGCGAUAUGAUCGAGAGAUCAUGUCGCUAAAUUUAGAAGGACAUGAGGAUCACCCAUGUAGGAUAUGGGUCGUAGA | – | – | 0.028 | 0.00962
GGAUAGGACAGAGGAUAUACAUGCUAGAGAUACUAGCAAAAUUUCCUCACAUGAGGAUCACCCAUGUAGAAGGCUGUCCUAUCG | 0.0285 | 0.673 | – | –
ACAUGAGGAUCACCCAUGUAUACAUAGGAUAUUGGUGAUCAGGCAUGUUUUACAGGAUAUGUCUGCGAGAAGGAUGCAAGUUGU | – | – | 0.633 | 0.346
UUGUUAUAUGUAGGAUAUGCAUAUUAUUAUUAUGCAGAAGGACAUGAGGAUCACCCAUGUAUAUUAUUGUUAUAUGUUAUAUAU | 0.023 | 0.0254 | – | –
UUUACAUGAGGAUCACCCAUGUCUUGAAAGAUUAGUUUUGGUGAGGAUAUACAUGAUAAAGAAUUGUAGAAGGCACUGGGUACA | – | – | 0.258 | 0.124
GGUGGCUUCACAGGAUAUCCCGAGCCAAACAUGAGGAUCACCCAUGUGCUGGUAUUAAAAUUUGCGGAGAAGGGUGGUUCACGU | – | – | 0.154 | 0.0741
AAAACGGCACGUCCCGUGCCAACUACAGAAGGCCAACAUGAGGAUCACCCAUGUACAAACUAGAUGGAGGAUAUGUAGGUUCUA | – | – | 0.00619 | 0.00424
CAUUGCGAAGGAUAUACAUGAGGAUCACCCAUGUGUUUCCUCACGCACGGGAGUAGCGGUAGAAGGUCGCAGAA | 0.0147 | 0.0294 | – | –
UUAUUUAGGUAGGAUAUCGAUAUUAAUCCCUAUCGAGAAGGGUCUACAUGAGGAUCACCCAUGUUAGCAUGUUU | 0.0215 | 0.0213 | – | –
GUGCACAUUCGAGGAUAUCGGAGAGAGAUCCUUCGAGAAGGCGAUUCAUGCUGUGUUAUUCUGGACAUGAGGAUCACCCAUGUG | – | – | 0.326 | 0.172
AGCUGGUGACAGCAUCCAUCUUAACAUGAGGAUCACCCAUGUAGAAGGCUGUACGGUUACCGUACAGAGGAUAUACAUAGAUGG | 0.00795 | – | – | –
GUGCGAGGCUAGGAUAUUGUGGGUUUUUGUCUGCGAGAAGGAGCCACAUGAGGAUCACCCAUGUGGUGUUGCUC | 0.0644 | 0.294 | – | –
CACACGAAAGUCGAACGAUGAUCCAGAAGGAGUAUAACAUGACAUGAGGAUCACCCAUGUGCCAACUAGGAUAUGGAUCAUGGG | 0.0863 | 0.0151 | – | –
GUGAGGUCAGGAUAUGCAUGGCGGGACUUGCGUCGUGGCGUGGAGAAGGGACAUGAGGAUCACCCAUGUGGAGC | 0.0556 | 0.0591 | – | –
GUCAGCUCGUGAGGAUAUACAACACUGCUUCGGCAGUGUAUUAAGAUCACAUGAGGAUCACCCAUGUAGAAGGCGCGAGCUGAU | 0.0133 | 0.243 | – | –
AAGGCGAGAGGAUAUACAUGAGGAUCACCCAUGUGUCGGCCCUCCGCAUAUGCCUUGUGUAGAAGGCUCCCGAA | 0.0165 | 0.0229 | – | –
GAUUAUAAGUAAGGAUAUGUAUAUGAAACAUAUACAGAAGGUACAUGAGGAUCACCCAUGUUCUUGCAGCGUGAAUAUGUAAUC | 0.0191 | 0.0285 | – | –
ACGUGUCGUGUAGGAUAUGACACAGGAAACUGGUCAGAAGGACAUGAGGAUCACCCAUGUAAAAUGUUCAAGAAUGACGUAUGC | 0.0586 | 0.105 | – | –
ACGUAAAUUCGAGGAUAUCGGUGAUAUAAUUUACGAGAAGGCGAUAAUUGUGAUAAACUUAUAGACAUGAGGAUCACCCAUGUA | – | – | 0.0427 | 0.0379

Sequence | apparent Kd [1] [µM] | apparent Kd [2] [µM] | apparent Kd [3] [µM] | apparent Kd [4] [µM]
UGAGCAUGAGGAUAUACAAGGCGUGCGUGAGCACGAGGUUUACAUGAGGAUCACCCAUGUAGAAGGCAUGUUCU | 0.0191 | 0.0398 | – | –
GUAGCUAGUAAAGGAUAUUAGUGUGUGUAAUAUUGAGAAGGUUACAUGAGGAUCACCCAUGUGAUCAAUCACUGUUAAGGUUGC | 0.00629 | 0.00633 | – | –
GCCAGUUAUGUAGGAUAUGCGAGGCGAGCCUGAGCAGAAGGACAUGAGGAUCACCCAUGUAUUGCGGUUUGAGUACUGAUCGCU | 0.0381 | 0.215 | – | –
AUGGGACAUGAGGAUCACCCAUGUCAGGAUAUUUAGUCGCUGCGGAAAUGUGUUGGUUGGAGAAGGGACAUCAU | 0.0383 | 0.0351 | – | –
UCCUCACAUGAGGAUCACCCAUGUCAGGAUAUCUGCGAGCAAUGGCCAAGGCCACUCAGGAGAAGGGACGUCAA | 0.0163 | 0.0223 | – | –
UCUACAUAAAUUCAUCAAUACAGAAAGGAUAUGAGAUACAUGAGGAUCACCCAUGUGCAUGGGAAUUAGAAGGUUCAAUUAGCU | 0.0942 | 0.0587 | – | –
UAGGAGUCAGGAUAUGCGAGAGAUUGAAGUAUGGGAUGUGAGCAGAAGGGACAUGAGGAUCACCCAUGUAUGGA | 0.167 | 0.15 | – | –
GUGUUACAUGAGGAUCACCCAUGUUGUUUUAGAUAAGGAUAUAUGGUAACGAGAGAAAUAAUAGAAGGUAUUAGGC | – | – | 0.0334 | 0.0231
AAUUAUAUACAGAAGGAGUUAUAUUAAGUAUUACUAGGAUAUGUUCACAUGAGGAUCACCCAUGUCAUAUUGGGAUUUAUUUUU | 0.017 | 0.0216 | – | –
UUACCUUAUGAGAAGGCGAUCAUGAAACAUGAUCGAGGAUAUCAUGUAAACAUGAGGAUCACCCAUGUAUGGGUAUUAUGGUAA | – | – | 0.213 | 0.0285
GAAAAACAUGAGGAUCACCCAUGUAGAAAUAUGGGAGGAUAUACAAAGUCGAAAGACAAAGUAGAAGGCCUAAAAG | – | – | 0.146 | 0.0269
GUGCAGAUGUAAGGAUAUCGACUGGAAUACAGUCGAGAAGGUACAUGAGGAUCACCCAUGUAAAUGAAAGAUAAUAAACUGCAC | 0.0153 | 0.0261 | – | –
GCGUUGUCAGGAUAUUAUCCGUGGACAAUAGUCAGACACGGUAAGAAGGGACAUGAGGAUCACCCAUGUCCUCA | 0.0176 | 0.0271 | – | –
GUCAGCUCGUGAGGAUAUACACCACUGCUUCGGCAGUGUAUUAAGAUCACAUGAGGAUCACCCAUGUAGAAGGCACGAGCUGAU | 0.0145 | 0.255 | – | –
GUAGCAUGCAGCGAGGAUAUUCAUAUUAAAACAUGAGGAUCACCCAUGUAGGCCAAAAGGCCUUGGGAGAAGGCGCACAUGCUAC | – | – | 0.777 | 0.0432
CACUGUUUAGAGGAUAUUUACGGGUCACACCCAGGAGAAGGCUGUACAUGAGGAUCACCCAUGUGGUGCGCCUG | 0.0324 | 0.0513 | – | –
AAUAGCUGAGGAUAUACAUGAGGAUCACCCAUGUAUUAGUAGGCUGGGAAUAAAUCGUGUAGAAGGCAGGAUGA | 0.016 | 0.0272 | – | –
GGACAUGAGGAUCACCCAUGUCGAACAUGAGGAUCACCCAUGUAGGAUAUGCUACUCAAAGAGUAGCAGAAGGACAUGUGCCUU | 0.0537 | 0.0512 | – | –
AUAAACAUGAGGAUCACCCAUGUGAGAAGGCGCAUUACUAUAUUUAUACACUUUAAUACUAACAGCGAGGAUAUCACCUCAUAA | 0.0158 | 0.0247 | – | –
UUAAAAGUGACAUGAGGAUCACCCAUGUGAAUUAGUAGUAGCAGAAGGCACGUGGGAAGACCAAGUGAGGAUAUGUAGCUUUAA | – | – | 0.515 | 0.044
AAGUAUGGAGGAUAUACAUGGAUAUACAUUCAUGUGGACCUACAUGAGGAUCACCCAUGUAGAAGGCCAUAAUA | 0.0307 | 0.0166 | – | –
UGGUACAUGGGAGGAUAUCCUCAACAUGAGGAUCACCCAUGUAAGAAUUAUAAGCCGAAAGGCAUGGAGAAGGCCCAUGUACCU | – | – | 0.0716 | 0.0153
CCGAUAAGGAGAGGAUAUGGACAUGAGGAUCACCCAUGUACAUGGGAAUAUAUACUGAAUUUUUACUAGAAGGCUUACAUAAAU | 0.0156 | 0.0126 | – | –
GGUACGUCCACAGGAUAUGCGAAACAAGAAACCGCAGAAGGGUGAGGCGUCAGGACCCUGGACAUGAGGAUCACCCAUGUGCGU | – | – | 0.113 | 0.0154
UAUAAGUCUCAUGUAACAUGAGGAUCACCCAUGUCAUAUUGUAGAAGGAUGAUAUUAUGUAUAUCAUAGGAUAUACUAUAAGAU | 0.0213 | 0.0233 | – | –
GCAAGUACGAGAGGAUAUUGACAUGAGGAUCACCCAUGUAUUUGGGAGUGUUCACUGAAUUCUUACGAGAAGGCUCGUACAUGC | 0.246 | 0.232 | – | –
UUUAUAUAGUAAGGAUAUGUAUUAUUUCUAUCAACAGAAGGUACUGACAUGAGGAUCACCCAUGUUUUAGUGUGGGCAUGUAGU | 0.261 | 0.381 | – | –

From the EternaBench riboswitch data
